In the library only some 2.5% were active in any assay of this set; here they are far more common.
Bfl-1 A1 inh: inhibitors of the anti-apoptotic protein A1, read as caspase activation; MEF A1-2A-BIM cells, Caspase-Glo 3/7 luminescence, 3 h; percent of clofoctol response, vehicle zero; caspase activation, % (test concentration not listed); hit rate 0.066% among 330,000; AID 2462;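 active means over half of replicate activation scores above 10%, or exactly half above 10 with the replicate mean above 10; inconclusive means replicate mean below 10 yet half the replicates above 10; inactive means over half of replicates below 10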
NLRP3 yeast inh: inhibitors of NALP3 inflammasome in yeast | Yeast reconstituted NLRP3/ASC/caspase-1, beta-gal luminescence, 24 h | inhibition, % at 10 µM | hit rate 0.39% among 330,000 | AID 2825;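 active means inhibition of 50% or more; inactive means inhibition below 50%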;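 further: plate controls were induced DMSO wells for no effect and uninduced yeast grown without galactose for full effect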
MC4R ag barr: activates human MC4R beta-arrestin recruitment; U2OS MC4R beta-arrestin complementation, luminescence; percent of melanotan II response, DMSO zero; hit rate 0.98% among 360,000; P32245; AID 540308; activation, % at 8.9 µM;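 active means activation above a per-plate cutoff, the mean activation of sample wells on that plate plus 3 SD, cut at about 8% in these data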
Target sequence (P32245 whole entry, looked up): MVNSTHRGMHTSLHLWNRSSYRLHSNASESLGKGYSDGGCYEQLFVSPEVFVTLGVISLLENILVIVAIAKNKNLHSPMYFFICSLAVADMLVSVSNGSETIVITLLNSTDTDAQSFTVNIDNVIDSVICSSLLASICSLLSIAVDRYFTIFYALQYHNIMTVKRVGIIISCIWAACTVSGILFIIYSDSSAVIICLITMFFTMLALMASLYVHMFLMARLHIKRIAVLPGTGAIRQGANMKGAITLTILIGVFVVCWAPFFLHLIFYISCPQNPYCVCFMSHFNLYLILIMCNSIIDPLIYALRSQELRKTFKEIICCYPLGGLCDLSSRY
MC4R antag cAMP: human MC4R antagonism in cAMP assay | P32245 | MC4R-expressing cells, MTII-stimulated cAMP, LANCE TR-FRET | inhibition, % at 6.5 µM | hit rate 0.48% among 360,000 | AID 540295;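 active means inhibition above its plate's cutoff, the mean of tested wells on that plate plus 3 SD, cut at about 29% in these data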;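 further: 0% = Melanotan II alone and 100% = Melanotan II plus saturating MCL0020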
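system = U2OS cells with stable human MC4R expression | also added = Melanotan II challenge after compound preincubation | dosing = one concentration, 6.5 µM nominal | incubation = compound 30 min, challenge 1 h, detection 1 h | measured by = TR-FRET with Eu-cAMP and labeled anti-cAMP, 671 nm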
NALP1 yeast inh: inhibitors of NALP1 inflammasome in yeast. S. cerevisiae NALP1/ASC/caspase-1 growth, X-gal OD620, 72 h. inhibition, % at 10 µM. hit rate 0.61% among 280,000; in the data active means inhibition mostly above about 24%, no sharp cut-off; inactive means mostly below about 32%
TbMetRS inhib: blocks T. brucei methionyl-tRNA synthetase activity. inhibition, % at 11.9 µM. purified T. brucei MetRS, ATP depletion, Kinase-Glo luminescence. hit rate 0.4% among 360,000;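 active means inhibition above a per-plate cutoff of the control wells' mean inhibition plus 3 SD, cut at about 5.5% in these data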;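 further: 0% = DMSO wells median and 100% = median of wells with control inhibitor compound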
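Test system: purified T. brucei MetRS enzyme. Also added: ATP, methionine and E. coli bulk tRNA substrates. Compound: 11.9 µM single point. Schedule: 15 min enzyme-compound preincubation, 2 h reaction, 10 min detection, 25 °C. Signal: luciferase luminescence of residual ATP, Kinase-Glo. Evaluation: percent inhibition versus plate control medians. Controls: DMSO wells, low control.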
TbMetRS confirm: Trypanosoma brucei MetRS inhibition confirmed. shares compounds with TbMetRS inhib. T. brucei MetRS enzyme, luminescence (ATP depletion). inhibition, % at 11.9 µM. hit rate 93% among 1,400; in the data active means inhibition above about 7%
Jurkat tox: Jurkat T cell cytotoxicity for MetRS hits. shares compounds with TbMetRS inhib. Jurkat cells viability, ATP luminescence. inhibition, % at 8.3 µM. hit rate 12% among 1,400. AID 624413; in the data active means inhibition above about 15%;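 further: 0% = vehicle and 100% = reference inhibitor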
Tb MetRS inh FP: inhibits T. brucei methionyl tRNA synthetase in orthogonal FP test; hit rate 44% among 1,400; purified T. brucei MetRS, fluorescence polarization; inhibition, % at 11.9 µM; shares compounds with TbMetRS inhib; in the data active means inhibition above about 17%;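 further: 0% = vehicle wells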
* = called active by the depositor; ? = inconclusive; . = no result given.

SMILES	Bfl-1 A1 inh	NLRP3 yeast inh	MC4R ag barr	MC4R antag cAMP	NALP1 yeast inh	TbMetRS inhib	TbMetRS confirm	Jurkat tox	Tb MetRS inh FP
COc1ccc(-c2c(C#Cc3ccsc3)c3cc(-c4ccc(OC)c(F)c4)ccc3n2C)cc1	1	5	1	9	.	0	.	.	.
Cc1cc(-c2ccccc2)nc(N/N=C/c2ccc(O)cc2)n1	.	14	-1	10	.	0	.	.	.
CCOc1ccc(S(=O)(=O)c2c[nH]c3ccccc3c2=O)cc1	0	13	-2	2	11	13*	24*	1	6
OCCNc1nc(Nc2ccccc2)nc2ccccc12	-1	20	0	0	6	11*	31*	-1	8
Cc1ccc(OCC(=O)NNC(=O)c2ccc(-n3cncn3)c([N+](=O)[O-])c2)cc1	-2	-5	-1	3	.	16*	41*	-4	17*
O=C(Nc1ccc(Cl)cc1)c1ccc2c(=O)n3c(nc2c1)CCCCC3	.	28	-1	13	-8	0	.	.	.
COC(=O)c1ccc(-n2cncn2)c([N+](=O)[O-])c1	-1	-1	0	19	-2	16*	35*	-5	6
CCCCC#Cc1cncc(C(=O)NN)c1	1	5	1	-7	8	5.7*	3	6	6
C[C@H](CO)N1C[C@H](C)[C@@H](CN(C)Cc2ccc(C(=O)O)cc2)Oc2ccc(NS(=O)(=O)c3cn(C)cn3)cc2C1=O	1	19	-1	15	.	0	.	.	.
Cc1ccc2nc(C3CCCN(C(=S)Nc4ccccc4C)C3)[nH]c2c1 (stereo not drawn)	-1	4	-2	5	10	6.8*	46*	3	22*
Cc1[nH]c2ccccc2c1/C=N/Nc1ccc([N+](=O)[O-])cc1	-1	.	-6	4	5	9.6*	12*	9	71*
O=C(C/C=N\OCc1ccc([N+](=O)[O-])cc1)Nc1ccc(Br)cc1	0	33	-3	9	3	83*	101*	-1	91*
COC(=O)c1sc(-c2ccc(Cl)cc2)cc1NC(=O)CSCC(=O)O	0	7	2	14	.	20*	33*	-7	24*
C=CCn1c(NC(=O)c2ccccc2Cl)c(C#N)c2nc3ccccc3nc21	2	4	0	20	10	6.8*	0	-2	6
O=C(Nc1ccc2c(c1)OCCO2)c1ccc(Cl)c([N+](=O)[O-])c1	-1	20	-1	17	7	0	.	.	.
Clc1ccc(OCCCNCc2ccccc2)c(Br)c1	0	41	0	1	29	0	.	.	.
CSc1ccccc1NC(=O)CN(C)C(=O)CNC(=O)c1ccc(Oc2ccccc2)cc1	.	.	-1	3	.	0	.	.	.
Cc1cc(Cn2nc(-c3ccccc3)cc2C(=O)NCc2cccc(Br)c2)on1	2	10	2	0	.	54*	84*	-4	68*
O=C(NCc1nc2ccccc2[nH]1)C1=C[C@@H](c2csc3ccccc23)C[C@@H](OCCCCO)O1	0	19	0	-5	-1	72*	101*	-5	77*
COc1ccc([C@H]2CC(=O)C[C@@H](CCn3cc(C)nn3)O2)cc1	.	.	.	.	.	0	.	.	.
O=C(N=Nc1c(O)[nH]c2ccc(Br)cc12)c1ccccc1-n1cccc1	0	11	-1	-27	-2	8.6*	26*	76*	12
CC(C)C[C@@H](CN)NC(=O)c1nc[nH]c1C(=O)N[C@@H](CC(C)C)C(=O)CNC[C@H](C)NC(=O)c1nc[nH]c1C(=O)N[C@@H](CC(C)C)C(=O)O	.	.	0	-1	.	1	.	.	.
O=C(CCC(=O)Nc1cccc([N+](=O)[O-])c1)N/N=C/c1cccs1	-2	-2	-1	1	16	44*	69*	7	48*
COc1cccc(C2c3[nH]c4ccccc4c3C[C@H]3C(=O)N(C)CC(=O)N23)c1 (stereo partly drawn)	0	6	-2	10	-1	16*	31*	2	10
Cc1cccc(NC(=O)CNC(=O)c2ccc(-n3cncn3)c([N+](=O)[O-])c2)c1C	-1	-1	-1	7	.	19*	51*	-6	27*
SMILES	Bfl-1 A1 inh	NLRP3 yeast inh	MC4R ag barr	MC4R antag cAMP	NALP1 yeast inh	TbMetRS inhib	TbMetRS confirm	Jurkat tox	Tb MetRS inh FP
Cc1ccc2nc(C3CCN(S(=O)(=O)c4ccc5ccccc5c4)CC3)[nH]c2c1	1	14	-2	8	20	48*	69*	4	36*
Cc1cccc(N(Cc2ccccc2)C(=O)CSC(C)C(=O)Nc2cc(C)on2)c1 (stereo not drawn)	-1	18	-3	5	.	0	.	.	.
O=CN1N=C(c2ccccc2)CC1c1ccc(Cl)cc1 (stereo not drawn)	1	10	1	16	-10	0	.	.	.
COc1cccc(CC(Cc2nc3ccccc3[nH]2)c2nc3ccccc3[nH]2)c1 (stereo not drawn)	-1	3	4	18	-7	9.3*	12*	5	5
CC(C)(C)c1ccc(C(=O)NCCC(=O)NNC(=O)COc2ccccc2F)cc1	-2	5	-2	10	.	0	.	.	.
COC(=O)CCCn1cc(CN2CC(N3CCN(C)CC3)CS2(=O)=O)nn1 (stereo not drawn)	.	.	.	.	.	-1	.	.	.
O=C(NCc1cccc(Cl)c1)c1ccc2c(c1)SC1=NS(=O)(=O)CCN12	-1	-6	-1	15	-16	6.1*	15*	1	6
Cn1c(-c2cccc([N+](=O)[O-])c2)cnc1NCc1cccc([N+](=O)[O-])c1	1	27	0	16	8	3	.	.	.
CCN(CC)C(=O)C1=C(C)N(CCCOC)C(=O)C(CC(=O)NC2CC2)C1 (stereo not drawn)	.	.	-2	4	.	-1	.	.	.
CC(C)Nc1ncnc2c1ncn2[C@H]1CN(Cc2cccnc2)C[C@@H](CO)O1	.	.	0	0	.	0	.	.	.
O=C(/C(=C\c1ccccc1)c1nc2ccccc2[nH]1)c1ccc(Cl)cc1	-1	41	1	4	20	9.7*	4	79*	0
Cc1cccc(C(=O)OCC(=O)NCc2cccs2)c1	0	32	-2	5	-2	1	.	.	.
O=C1CCC(C(=O)OC(C(=O)c2c[nH]c3ccccc23)c2ccccc2)=NN1 (stereo not drawn)	0	17	-2	3	7	9.9*	24*	4	9
CCc1ccc(NC(=O)c2ccc(-n3cncn3)c([N+](=O)[O-])c2)cc1	0	41	0	-2	.	13*	39*	1	20*
O=C(Nn1c(-c2ccc(Br)cc2)nc2ccccc2c1=O)c1ccc([N+](=O)[O-])cc1	2	14	0	-4	7	8.7*	18*	6	4

Screening data from PubChem BioAssay.
